Laboratory results as given in ChEMBL document CHEMBL2311246 (Bioorg Med Chem, 2013).
Active and inactive are the calls of the source. No cut-off for these calls is given here.

How the values were obtained:
Hepatitis C virus [1] = experiment: Antiviral activity against HCV JFH1 infected in human Huh7.5.1 cells assessed as reduction in viral proteins after 72 hrs post compound dose by Western blotting method; format: functional, organism-based, Hepacivirus hominis; conditions: JFH1, Huh-7, 72 h
LNCaP = experiment: Antiproliferative activity against human LNCAP cells after 72 hrs after ATPlite kit assay; format: functional, cell-based
How it was run: (§1)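 10,000 cells per well plated, incubated overnight, then exposed to increasing compound concentrations for 72 h. Viability read by ATPlite luminescence. IC50 obtained by linear regression. Prostate lines (DU145, PC-3, LNCaP) are ATCC stocks. LNCaP culture was modified from the earlier method.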

[2] = Antiproliferative activity against human Huh7.5.1 cells after 72 hrs after ATPlite kit assay; format: functional, cell-based; conditions: Huh-7, 72 h; how it was run: as §1
Cytochrome P450 2C9 = Cytochrome P450 2C9 (Homo sapiens, UniProt P11712); experiment: Inhibition of CYP2C9 in pooled human liver microsomes assessed as reduction in enzyme-mediated (S)-warfarin 7-hydroxylation by HPLC/MS-MS method; format: ADME, Microsome
How it was run: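 Pooled HLM (0.1 mg/mL microsomal protein) incubated with (S)-warfarin 4 µM and compound at 1, 10 or 100 µM in 100 mM potassium phosphate, pH 7.4. Vehicle controls held 0.75% MeOH (v/v). Sulfaphenazole 1 µM served as positive control. 7-Hydroxywarfarin measured by HPLC/MS-MS. Means ± SD of triplicate incubations; two-way ANOVA with Tukey post hoc test.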

DU-145 = experiment: Antiproliferative activity against human DU145 cells after 72 hrs after ATPlite kit assay; format: functional, cell-based; conditions: DU-145, 72 h; how it was run: as §1
PC-3 = experiment: Antiproliferative activity against human PC3 cells after 72 hrs after ATPlite kit assay; format: functional, cell-based; conditions: PC-3, 72 h; how it was run: as §1
Hepatitis C virus [3] = experiment: Antiviral activity against HCV JFH1 infected in human Huh7.5.1 cells assessed as reduction in viral proteins at non-cytotoxic concentration after 72 hrs post compound dose by Western blotting method; format: functional, organism-based; conditions: Hepacivirus hominis, Huh-7

Cytochrome P450 2C9, sequence (P11712 whole entry): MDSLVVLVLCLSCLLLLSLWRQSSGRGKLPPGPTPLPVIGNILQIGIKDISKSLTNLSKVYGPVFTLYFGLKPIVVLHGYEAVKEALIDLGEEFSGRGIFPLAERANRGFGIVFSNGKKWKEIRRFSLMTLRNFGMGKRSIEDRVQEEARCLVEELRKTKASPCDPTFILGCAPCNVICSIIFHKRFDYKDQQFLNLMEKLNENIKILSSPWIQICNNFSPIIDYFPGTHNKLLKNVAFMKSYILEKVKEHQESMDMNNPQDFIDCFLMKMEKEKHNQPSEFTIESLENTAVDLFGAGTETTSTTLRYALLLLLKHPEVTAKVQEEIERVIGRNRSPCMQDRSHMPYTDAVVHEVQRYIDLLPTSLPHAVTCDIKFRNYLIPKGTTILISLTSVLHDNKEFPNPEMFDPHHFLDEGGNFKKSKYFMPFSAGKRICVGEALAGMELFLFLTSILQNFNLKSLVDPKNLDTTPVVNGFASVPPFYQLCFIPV

| SMILES | IC50 (Hepatitis C virus [1]) | IC50 (LNCaP) | IC50 (Cytochrome P450 2C9) | IC50 (DU-145) | IC50 (PC-3) | inhibition (INH) (Cytochrome P450 2C9; human, microsomes) | IC50 [2] | Activity (Hepatitis C virus [3]) |
| --- | --- | --- | --- | --- | --- | --- | --- | --- |
| COc1cc([C@@H]2Oc3cc([C@H]4Oc5cc(O)cc(O)c5C(=O)[C@@H]4O)ccc3O[C@H]2CO)ccc1O [SILYBIN B] | 40 µM | 69.6 µM | 8.2 µM | 61.8 µM | 60.5 µM |  | 56.2 µM |  |
| COC[C@@H]1Oc2ccc([C@H]3Oc4cc(OC)cc(O)c4C(=O)[C@@H]3O)cc2O[C@H]1c1ccc(OC)c(OC)c1 |  | 19.8 µM |  | 16.8 µM | 21.9 µM |  |  |  |
| COc1cc(O)c2c(c1)O[C@H](c1ccc3c(c1)O[C@@H](c1ccc(OC)c(OC)c1)[C@H](CO)O3)[C@@H](O)C2=O |  | 11.3 µM |  | 10 µM | 8.1 µM |  | 13.5 µM | Active |
| COc1cc(O)c2c(c1)O[C@H](c1ccc3c(c1)O[C@@H](c1ccc(O)c(OC)c1)[C@H](CO)O3)[C@@H](O)C2=O |  | 20.1 µM |  | 19.3 µM | 16.9 µM |  | 13.3 µM | Active |

Continued, in another order:

| IC50 (Hepatitis C virus [1]) | IC50 (LNCaP) | IC50 (Cytochrome P450 2C9) | IC50 (DU-145) | IC50 (PC-3) | inhibition (INH) (Cytochrome P450 2C9; human, microsomes) | SMILES | IC50 [2] | Activity (Hepatitis C virus [3]) |
| --- | --- | --- | --- | --- | --- | --- | --- | --- |
|  | 30.1 µM |  | 24 µM | 14.4 µM | Not Active | COC[C@@H]1Oc2ccc([C@H]3Oc4cc(OC)cc(OC)c4C(=O)[C@@H]3O)cc2O[C@H]1c1ccc(OC)c(OC)c1 | 15.6 µM | Active |
|  | 40.7 µM |  | 46.9 µM | 36.3 µM |  | COc1cc(OC)c2c(c1)O[C@H](c1ccc3c(c1)O[C@@H](c1ccc(OC)c(OC)c1)[C@H](CO)O3)[C@@H](O)C2=O | 25.5 µM | Active |
